Results: ChEMBL document CHEMBL3046679, “Design, synthesis, and biological activities of arylmethylamine substituted chlorotriazine and methylthiotriazine compounds” (J Agric Food Chem, 2011)
Activity calls are given as the source filed them. No cut-off for these calls is given here.

How the values were obtained:
[1] = tested on: Zymoseptoria tritici; assay: Fungicidal activity against Zymoseptoria tritici assessed as inhibition of mycelia growth at 100 ppm; format: functional, organism-based
[2] = tested on: Puccinia triticina; assay: Fungicidal activity against Puccinia triticina assessed as inhibition of disease development in compound treated leaf pieces at 60 ppm relative to untreated control (wheat-preventative); format: functional
In short: (§1)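 Preventative leaf-piece test on host tissue (tomato, vine, wheat or barley). Formulated compound applied at 200, 60 and 20 ppm before spore inoculation. Disease scored 3–9 days after inoculation, depending on the pathogen, as percent inhibition of disease development versus untreated controls. Values are the mean across replicates.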

[3] = tested on: Alternaria solani; assay: Fungicidal activity against Alternaria solani assessed as inhibition of mycelia growth at 2 ppm; format: functional, organism-based
In short: (§2)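 Mycelial growth test in 96-well plates: compound incorporated into artificial growth medium at 2 ppm, two replicates per rate. Each well scored 99 for complete, 55 for partial or 0 for no inhibition. Values are the mean across replicates; azoxystrobin and prochloraz used as positive controls.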

[4] = tested on: Brassica napus; assay: Herbicidal activity against Brassica napus (oilseed rape) at 1.5 kg/ha preemergence treatment measured after 10 days by glasshouse test; format: functional; details: pre-emergence, 240 h
In short: (§3)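 Glasshouse pre/postemergence test, each treatment in triplicate. Above-ground fresh weight measured 10 days after treatment. Result expressed as percent inhibition versus control, from 0 (no control) to 100 (complete control); glyphosate used as positive control.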

[5] = tested on: Puccinia triticina; assay: Fungicidal activity against Puccinia triticina assessed as inhibition of disease development in compound treated leaf pieces at 200 ppm relative to untreated control (wheat-preventative); format: functional; in short: as §1
[6] = tested on: Pyrenophora teres; assay: Fungicidal activity against Pyrenophora teres assessed as inhibition of disease development in compound treated leaf pieces at 200 ppm relative to untreated control (barley-preventative); format: functional; in short: as §1
[7] = tested on: Blumeria graminis f. sp. tritici; assay: Fungicidal activity against Blumeria graminis f. sp. tritici assessed as inhibition of disease development in compound treated leaf pieces at 200 ppm relative to untreated control (wheat-preventative); format: functional
[8] = tested on: Digitaria sanguinalis; assay: Herbicidal activity against Digitaria sanguinalis (hairy crabgrass) assessed as growth inhibition at 1 kg/ha preemergence treatment by glasshouse test; format: functional; details: pre-emergence, read-out: GI
In short: (§4)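 Glasshouse screen with pre- or postemergence application at 1.0 kg/ha. Result given as percent inhibition of plant growth; norflurazon and glyphosate used as controls.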

[9] = tested on: Phytophthora infestans; assay: Fungicidal activity against Phytophthora infestans assessed as inhibition of disease development in compound treated leaf pieces at 200 ppm relative to untreated control (tomato-preventative); format: functional; in short: as §1
[10] = tested on: Parastagonospora nodorum; assay: Fungicidal activity against Phaeosphaeria nodorum assessed as inhibition of disease development in compound treated leaf pieces at 20 ppm relative to untreated control (wheat preventative); format: functional; in short: as §1
[11] = tested on: Pyrenophora teres; assay: Fungicidal activity against Pyrenophora teres assessed as inhibition of disease development in compound treated leaf pieces at 20 ppm relative to untreated control (barley-preventative); format: functional; in short: as §1
[12] = tested on: Brassica napus; assay: Herbicidal activity against Brassica napus (oilseed rape) at 1.5 kg/ha postemergence treatment measured after 10 days by glasshouse test; format: functional; details: post-emergence, 240 h; in short: as §3
[13] = tested on: Heliothis virescens; assay: Insecticidal activity against Lepidoptera Heliothis virescens (tobacco budworm) assessed as mortality at 1000 ppm by leaf-disk assay; format: functional, organism-based
In short: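 Leaf-disk assay at 1000 ppm, three replicates. Plates kept 5–9 days in controlled-environment cabinets. Mortality judged against untreated wells: 99 for significant mortality, 0 otherwise. Values are the mean of three; thiamethoxam and indoxacarb used as positive controls.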

[14] = tested on: Alternaria solani; assay: Fungicidal activity against Alternaria solani assessed as inhibition of disease development in compound treated leaf pieces at 60 ppm relative to untreated control (tomato-preventative); format: functional; in short: as §1
[15] = tested on: Poa annua; assay: Herbicidal activity against Poa annua assessed as growth inhibition at 32 ppm by 96-well plate test; format: functional; details: read-out: GI
In short: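 96-well plate herbicide screen: Arabidopsis thaliana at 10 ppm and Poa annua at 32 ppm, two replicates. Plates incubated seven days in a controlled-environment cabinet. Each replicate scored 0 (no visible effect) or 99 (herbicidal effect); values are the mean of the two. Atrazine used as reference.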

[16] = tested on: Stellaria media; assay: Herbicidal activity against Stellaria media assessed as growth inhibition at 1 kg/ha preemergence treatment by glasshouse test; format: functional; details: pre-emergence, read-out: GI; in short: as §4
[17] = tested on: Amaranthus retroflexus; assay: Herbicidal activity against Amaranthus retroflexus assessed as growth inhibition at 1 kg/ha postemergence treatment by glasshouse test; format: functional; details: post-emergence, read-out: GI; in short: as §4
[18] = tested on: Pythium dissimile; assay: Fungicidal activity against Pythium dissimile assessed as inhibition of mycelia growth at 2 ppm; format: functional, organism-based; in short: as §2
[19] = tested on: Echinochloa crus-galli; assay: Herbicidal activity against Echinochloa crus-galli (barnyard grass) at 1.5 kg/ha preemergence treatment measured after 10 days by glasshouse test; format: functional; details: pre-emergence, 240 h; in short: as §3
[20] = tested on: Fusarium graminearum; assay: Fungicidal activity against Fusarium graminearum assessed as inhibition of mycelia growth at 2 ppm; format: functional, organism-based; in short: as §2
[21] = tested on: Botrytis cinerea; assay: Fungicidal activity against Botryotinia fuckeliana assessed as inhibition of mycelia growth at 2 ppm; format: functional, organism-based; in short: as §2
[22] = tested on: Plasmopara viticola; assay: Fungicidal activity against Plasmopara viticola assessed as inhibition of disease development in compound treated leaf pieces at 60 ppm relative to untreated control (grapevine-preventative); format: functional; in short: as §1
[23] = tested on: Phytophthora infestans; assay: Fungicidal activity against Phytophthora infestans assessed as inhibition of disease development in compound treated leaf pieces at 20 ppm relative to untreated control (tomato-preventative); format: functional; in short: as §1
[24] = tested on: Digitaria sanguinalis; assay: Herbicidal activity against Digitaria sanguinalis (hairy crabgrass) assessed as growth inhibition at 1 kg/ha postemergence treatment by glasshouse test; format: functional; details: post-emergence, read-out: GI; in short: as §4
[25] = tested on: Amaranthus retroflexus; assay: Herbicidal activity against Amaranthus retroflexus assessed as growth inhibition at 1 kg/ha preemergence treatment by glasshouse test; format: functional; details: pre-emergence, read-out: GI; in short: as §4
[26] = tested on: Puccinia triticina; assay: Fungicidal activity against Puccinia triticina assessed as inhibition of disease development in compound treated leaf pieces at 20 ppm relative to untreated control (wheat-preventative); format: functional; in short: as §1
[27] = tested on: Uromyces viciae-fabae; assay: Fungicidal activity against Uromyces viciae-fabae assessed as inhibition of mycelia growth at 100 ppm; format: functional, organism-based
In short: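 Leaf-piece assay on bean at 100 ppm, with compound applied before spore inoculation and two replicates. Each well scored 99 for complete inhibition, 55 for partial and 0 for none; value is the mean score across replicates.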

[28] = tested on: Puccinia triticina; assay: Fungicidal activity against Puccinia triticina assessed as inhibition of disease development in compound treated leaf pieces at 200 ppm relative to untreated control (wheat-curative); format: functional
In short: (§5)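 Curative wheat leaf-piece test against Puccinia triticina. Leaf pieces inoculated with spores first, then treated with formulated compound at 200, 60 or 20 ppm. Disease scored 3–9 days after inoculation as percent inhibition versus untreated controls. Values are the mean across replicates.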

[29] = tested on: Phytophthora infestans; assay: Fungicidal activity against Phytophthora infestans assessed as inhibition of mycelia growth at 200 ppm; format: functional, organism-based
[30] = tested on: Lolium perenne; assay: Herbicidal activity against Lolium perenne (perennial ryegrass) assessed as growth inhibition at 1 kg/ha postemergence treatment by glasshouse test; format: functional; details: post-emergence, read-out: GI; in short: as §4
[31] = tested on: Parastagonospora nodorum; assay: Fungicidal activity against Phaeosphaeria nodorum assessed as inhibition of disease development in compound treated leaf pieces at 200 ppm relative to untreated control (wheat preventative); format: functional
In short: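 Wheat leaf pieces treated with formulated compound (200, 60 and 20 ppm) before inoculation with pathogen spores. Disease development assessed 3–9 days after inoculation, depending on the assay. Scored as percent inhibition relative to untreated controls; value is the mean across replicates.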

[32] = tested on: Pyrenophora teres; assay: Fungicidal activity against Pyrenophora teres assessed as inhibition of disease development in compound treated leaf pieces at 60 ppm relative to untreated control (barley-preventative); format: functional; in short: as §1
[33] = tested on: Puccinia triticina; assay: Fungicidal activity against Puccinia triticina assessed as inhibition of disease development in compound treated leaf pieces at 20 ppm relative to untreated control (wheat-curative); format: functional; in short: as §5

SMILES: CC(C)Nc1nc(Cl)nc(NCc2ccc(F)cc2)n1
- inhibition [1]: Active
- inhibition at 60 ppm [2]: 20%
- inhibition [3]: inactive
- inhibition at 1500 g/ha [4]: 100%
- inhibition at 200 ppm [5]: 100%
- inhibition at 200 ppm [6]: 0%
- inhibition at 200 ppm [7]: 70%
- inhibition of growth at 1000 g/ha [8]: 70%
- inhibition at 200 ppm [9]: 0%
- inhibition at 20 ppm [10]: 0%
- inhibition at 20 ppm [11]: 0%
- inhibition at 1500 g/ha [12]: 100%
- mortality [13]: inactive
- inhibition at 60 ppm [14]: 0%
- inhibition of growth at 32 ppm [15]: 0%
- inhibition of growth at 1000 g/ha [16]: 90%
- inhibition of growth at 1000 g/ha [17]: 100%
- inhibition [18]: inactive
- inhibition at 1500 g/ha [19]: 2.1%
- inhibition [20]: inactive
- inhibition [21]: Active
- inhibition at 60 ppm [22]: 20%
- inhibition at 20 ppm [23]: 0%
- inhibition of growth at 1000 g/ha [24]: 0%
- inhibition of growth at 1000 g/ha [25]: 100%
- inhibition at 20 ppm [26]: 0%
- inhibition [27]: Active
- inhibition at 200 ppm [28]: 100%
- inhibition [29]: inactive
- inhibition of growth at 1000 g/ha [30]: 50%
- inhibition at 200 ppm [31]: 70%
- inhibition at 60 ppm [32]: 0%
- inhibition at 20 ppm [33]: 20%
